Assay outcomes (PubChem)
A selection: hits, their analogues and other compounds. The true share with any hit is near 2.5%.
TCR CD3 inh – blocks the human TCR-CD3 interaction | inhibition, % at 9.4 µM | 0.37% of 360,000 active | TAMRA-labeled TCR probe fluorescence, biochemical;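 further: recombinant mutant TCR 2C K166C tagged with TAMRA read by polarization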
SIAE inh – human SIAE inhibition, primary screen | 0.69% of 370,000 active | SIAE FP-Rh probe binding, fluorescence polarization | inhibition, % at 9.66 µM | AID 1053197 | Q9HAT2;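 active means inhibition above a cutoff: mean of compounds within the control limits plus 3 SD of those, cut at about 17% in these data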
HTRA1 inh – HTRA1 (human) protease inhibition; Q92743; recombinant HTRA1, FP-rhodamine activity-based probe, fluorescence polarization; inhibition, % at 5.96 µM; 0.5% of 340,000 active; AID 504803; in the data active means inhibition above about 36%
rCAG RNA binder – r(CAG) repeat RNA binding; TO-PRO-1 dye displacement fluorescence; inhibition, % at 3 µM; 1.3% of 370,000 active; AID 651821;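 active means inhibition above the plate cutoff, the mean of all test compounds on that plate plus 3 SD, cut at about 35% in these data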;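 further: higher means more dye released from RNA so lower well fluorescence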
ABHD4 inh – inhibits mouse alpha/beta hydrolase domain 4. 0.54% of 370,000 active. AID 720543. purified mABHD4, FP-Rh probe fluorescence polarization. inhibition, % at 8.92 µM;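 active means inhibition exceeding the mean over every tested compound plus 3 SD, cut at about 30% in these data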
Target sequence (Q8VD66 whole entry, looked up, the tested form may be a part): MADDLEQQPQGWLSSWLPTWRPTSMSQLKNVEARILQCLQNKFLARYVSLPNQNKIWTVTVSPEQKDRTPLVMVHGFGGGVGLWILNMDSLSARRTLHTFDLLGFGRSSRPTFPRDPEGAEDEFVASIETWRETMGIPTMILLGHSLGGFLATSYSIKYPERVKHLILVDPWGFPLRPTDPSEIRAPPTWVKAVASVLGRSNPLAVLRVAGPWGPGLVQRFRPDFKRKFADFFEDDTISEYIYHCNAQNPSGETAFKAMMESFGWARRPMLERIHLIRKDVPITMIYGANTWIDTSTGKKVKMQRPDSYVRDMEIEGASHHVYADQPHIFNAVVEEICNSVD
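Assay system: Wild-type mouse ABHD4 protein | Medium: HEPES pH 7.0 buffer, 150 mM NaCl, 0.01% Pluronic F-127 | Incubation: Enzyme–compound pre-incubation 45 min, then probe 60 min, both 25 °C | Technique: Fluorescence polarization with parallel and perpendicular emission, 525/598 nm | Evaluation: % inhibition of FP-Rh probe binding versus controls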
BSA TAMRA ctr – interferes with TAMRA-BSA probe, flagging TCR-CD3 hits; shares compounds with TCR CD3 inh; TAMRA-labeled BSA probe fluorescence counterscreen; 10% of 1,200 active; inhibition, % at 9.4 µM; in the data active means inhibition above about 23%
TCR-CD3 conf – TCR-CD3 interaction inhibition, confirmation; inhibition, % at 9.4 µM; AID 652036; TAMRA-labeled TCR probe fluorescence binding assay; 48% of 1,200 active; shares compounds with TCR CD3 inh
rCAG bind conf – r(CAG) RNA repeat binding, confirmation; shares compounds with rCAG RNA binder; TO-PRO-1 dye displacement fluorescence; AID 652065; 70% of 4,300 active; inhibition, % at 3 µM;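 active means inhibition above a per-plate cutoff, the mean inhibition of sample wells plus 3 SD, cut at about 35% in these data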;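 further: loss of TO-PRO-1 fluorescence as compound displaces dye from 1x1 AA loop RNA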
DNA CAG counter – DNA CAG dye complex inhibition counter-screen | shares compounds with rCAG RNA binder | d(CAG) DNA oligo TO-PRO-1 dye displacement, fluorescence | inhibition, % at 3 µM | 94% of 4,300 active;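 active means inhibition above its plate's cutoff, the mean test-well inhibition plus 3 SD, cut at about 4.8% in these data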;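 further: hits displace the dye from DNA and so lower well fluorescence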
mABHD4 conf – confirmation of mouse ABHD4 inhibitors | shares compounds with ABHD4 inh | purified mABHD4, FP-Rh probe fluorescence polarization | inhibition, % at 8.92 µM | 55% of 1,800 active | AID 720658;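 active means mean inhibition across replicates above the hit cutoff set in the primary screen, cut at about 30% in these data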
SIAE confirm – confirmation of human SIAE inhibitors; inhibition, % at 9.66 µM; 13% of 2,300 active; SIAE FP-Rh activity-based probe, fluorescence polarization; AID 1117263; shares compounds with SIAE inh;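 active means mean inhibition of the replicates above the hit cutoff set in the primary screen, cut at about 17% in these data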;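 further: inhibitors lower polarization as more probe stays unbound to SIAE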
Hits are given with their value; - = inactive; . = no result given; + = active, no number. Unless noted, no stated cut-off is given here; in the data, active means inhibition above about 19%; inactive means the rest.

SMILES	TCR CD3 inh	SIAE inh	HTRA1 inh	rCAG RNA binder	ABHD4 inh	BSA TAMRA ctr	TCR-CD3 conf	mABHD4 conf	SIAE confirm	others
CN(CCC#N)C(=O)COC(=O)c1c2c(nc3ccccc13)/C(=C\c1ccco1)CC2	33.5	18.7	-	65.1	44.9	-	34.0	-	-	rCAG bind conf=57.2;DNA CAG counter=30.9
Nc1cc2nc3ccccc3oc-2cc1=O	22.8	20.1	-	-	46.7	-	-	-	-
Cc1ccc(S(=O)(=O)/N=C2/NC(=O)/C(=C/c3ccncc3)S2)cc1	-	-	.	-	-	.	.	.	.
CC(=O)c1c(C)[nH]c(C(=O)OCC(=O)NCc2ccc(Cl)cc2)c1C	22.8	23.8	-	-	-	-	-	.	-
O=C(COC(=O)c1cc(-c2cccc3ccccc23)nc2ccccc12)NC1CCS(=O)(=O)C1 (stereo unspecified)	29.8	25.3	-	-	38.5	54.4	37.7	-	-
CC(C)(C)c1ccc(OCCC(=O)Nc2cccc(S(=O)(=O)N3CCCC3)c2)cc1	-	-	-	-	-	.	.	.	.
COc1cccc(OCC(=O)NNC(=O)c2ccc3ccccc3c2O)c1	44.1	18.9	-	-	-	-	39.4	.	-
Cc1cccc(NC(=O)/C(C#N)=C\c2cn(CC(=O)O)c3ccccc23)c1	-	-	-	-	-	.	.	.	.
COc1cc(C(=O)Nc2ccc(S(=O)(=O)Nc3onc(C)c3C)cc2)cc(OC)c1OC	-	-	-	-	-	.	.	.	.
O=C(O)c1ccc(COc2ccc3ccccc3c2)o1	-	-	-	-	-	.	.	.	.
CN(C(=O)COC(=O)C1COc2ccccc2O1)c1c(N)n(Cc2ccccc2)c(=O)[nH]c1=O (stereo unspecified)	-	-	-	-	-	.	.	.	.
CCOc1ccc(NC(=S)NNc2ccnc3cc(Cl)ccc23)cc1	-	-	-	-	-	.	.	.	.
COc1c(/C=N/Nc2nc(N3CCCCC3)nc(N3CCCCC3)n2)cccc1[N+](=O)[O-]	-	-	-	-	-	.	.	.	.
O=C(NNC(=O)c1ccc2ccccc2c1O)Nc1ccc(F)cc1	32.0	25.8	-	-	-	-	29.4	.	-
CCN(CC)S(=O)(=O)c1cccc(C(=O)N/N=C/c2ccc(O)c(O)c2O)c1	30.7	34.2	-	53.3	42.4	-	29.3	52.3	-	rCAG bind conf=55.3;DNA CAG counter=24.2
Cc1nn(C)c(C)c1N1C(=O)c2cccc3c(N)ccc(c23)C1=O	48.7	28.1	-	-	42.9	56.5	46.8	38.5	20.6
CCCCn1c(N)c(N(CC)C(=O)c2cccc(F)c2)c(=O)[nH]c1=O	-	-	-	-	-	.	.	.	.
COc1ccc(S[C@]2(C(=O)NCCCN(C)C)CC(=O)N[C@@H]2c2ccc(OC)cc2)cc1	.	-	.	-	-	.	.	.	.
CC(=O)[C@@]1(O)Cc2c(O)c3c(c(O)c2[C@H](O[C@H]2C[C@H](N)[C@H](O)[C@H](C)O2)C1)C(=O)c1ccccc1C3=O	175.5	81.3	.	-	101.2	+	166.9	.	81.4
CCO/C(C)=N/Oc1cccc(N(C)C)c1	25.9	22.9	.	-	43.1	-	-	.	-
Cc1cc(-c2csc(NC(=O)C3=COCCO3)n2)c(C)n1C	21.9	26.3	-	-	-	-	-	.	-
Cc1cc2ccccc2n1CCNC(=O)c1ccc(S(=O)(=O)N2CCCCC2)cc1	62.5	37.4	-	-	57.8	-	-	192.9	-
O=C1NC(=O)C(c2ccccc2[N+](=O)[O-])=C1Nc1ccc(O)c(Cl)c1	20.4	18.9	-	-	42.6	-	-	-	-
COc1ccccc1C(=O)NNC(=O)c1ccc2ccccc2c1O	31.6	19.9	-	-	-	-	37.8	.	-
O=C(O)Cn1c(O)c(C2=c3ccccc3=NC2=O)sc1=O	-	-	-	-	-	.	.	.	.
SMILES	TCR CD3 inh	SIAE inh	HTRA1 inh	rCAG RNA binder	ABHD4 inh	BSA TAMRA ctr	TCR-CD3 conf	mABHD4 conf	SIAE confirm	others
CN(C)c1ccc(C=Cc2nccc3ccccc23)cc1	157.2	130.9	.	-	111.5	144.8	87.9	84.8	20.4
O=C1CCCC/C1=C\Nc1ccc(O)cc1	42.0	21.7	-	-	54.4	-	-	-	-
Nc1ccc(-c2nc3ccccc3[nH]2)cc1	-	-	-	-	-	.	.	.	.
Nn1c(SCC(=O)Nc2ccc(S(=O)(=O)Nc3nccs3)cc2)nnc1-c1ccco1	.	-	.	-	-	.	.	.	.
COc1ccc2[nH]c(C(=O)O)c(CCN3C(=O)c4ccc(C(=O)O)cc4C3=O)c2c1	-	-	-	-	-	.	.	.	.
CCOc1ccccc1/C=N/NC(=O)c1cccc(S(=O)(=O)N(CC)CC)c1	-	-	-	-	-	.	.	.	.
COC/C=C/C1=CC2=CC(=O)C(C)(OC(=O)c3cnc4ccccc4n3)C(=O)C2=CN1Cc1ccc(OC)cc1 (stereo unspecified)	-	-	-	-	-	.	.	.	.
COC(CN(C(=O)CCl)C(C(=O)NC1CCCC(C)C1C)c1ccc(C)cc1)OC (stereo unspecified)	.	.	-	.	.	.	.	.	.
Nc1cnccc1C(=O)O	64.7	20.0	-	-	85.5	32.7	25.2	-	-
C/C(=N\NC(=S)NCCc1ccccc1)c1ccc(O)cc1O	27.8	17.2	-	-	-	-	-	.	19.8
N#CCCN(CCC#N)C(=O)C1c2ccccc2Oc2ccccc21	124.3	66.6	-	-	103.3	-	-	-	-
Nc1cccc2cc(S(=O)(=O)O)ccc12	27.1	20.4	-	-	64.4	-	-	.	-
CCOC(=O)c1ccc(NC(=O)NCCN2CCCCC2)cc1	-	-	-	-	-	.	.	.	.
CN(C)C(=O)c1cccc(-c2cnc3c(NC=O)cc(-c4ccccc4N(C)C)cn23)c1	42.3	29.2	.	-	74.1	-	-	70.7	-
CCOC(=O)c1c(C)[nH]c(C(=O)COC(=O)c2cnccn2)c1C	38.2	20.1	-	-	-	-	-	.	-
Cc1ccc(N(C)c2nc(N)nc(N)c2N=O)cc1	197.4	52.1	.	-	84.8	+	198.2	.	95.2
O=c1c(O)c(-c2ccc(O)c(O)c2)oc2cc(O)cc(O)c12	19.5	18.4	-	36.2	33.9	-	-	32.9	-	rCAG bind conf=-;DNA CAG counter=8.1
COc1ccc(/C=C/C(=O)c2ccc(O)cc2)cc1COc1ccc(F)cc1	-	-	-	-	-	.	.	.	.
COc1ccc(C=NNC(=S)NN=Cc2ccc(OC)c(OC)c2)cc1OC	-	-	-	-	-	.	.	.	.
O=C(N/N=C\c1c(O)ccc2ccccc12)c1ccc(Cn2cccn2)o1	23.9	23.8	-	-	-	-	24.8	.	-
